Screening results: PubChem BioAssay, several laboratories
MC4R antag cAMP: human MC4R antagonism in cAMP assay; P32245; MC4R-expressing cells, MTII-stimulated cAMP, LANCE TR-FRET; inhibition, % at 6.5 µM; 0.48% of 360,000 active;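 active = inhibition above its plate's cutoff, the mean of tested wells on that plate plus 3 SD, cut at about 29% in these data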
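System: U2OS-MC4R stable cell line; Technique: Eu-cAMP/anti-cAMP TR-FRET, emission 671 nm; Repeats: single well per compound; Also added: Melanotan II; Dosing: one concentration, 6.5 µM nominal; Schedule: 30-min compound, 1-h challenge, 1-h detection, room temperature.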
T cell HTS: T cell immune modulators affecting CD8 T cell-vesicle binding. response (vesicle binding), % at 7 µM. 0.068% of 330,000 active. 2C CD8+ T cell-vesicle binding, flow cytometry; stronger effect = lower value;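 active = response, share of CD8 T cells binding vesicles, and their 90th percentile fluorescence all below set limits, cut at about 80% in these data, passing the limit was not always enough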;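 also: values below 100% mean blocked vesicle binding to the CD8+ T cells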
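System: murine 2C transgenic CD8+ T lymphocytes; also added: QL9-loaded Drosophila micro-vesicles; times: binding 1.5 h at 37 °C; measured by: flow cytometry, PE anti-B7-1 (FL2) versus Alexa647 anti-CD8 (FL8), PFA-fixed; control set: Peptide-free naked vesicles (low) and QL9 vesicles with 0.7% DMSO vehicle (high)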
EP2 antag: blocks the human prostaglandin E2 receptor EP2; P43116; C6 glioma cells expressing human EP2, cAMP TR-FRET; cells stimulated with saturating PGE2; inhibition, % at 25 µM; 0.52% of 260,000 active; AID 1422;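 active = percent inhibition above 40 after rounding to a whole number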;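 also: rat C6 glioma host cells with rolipram phosphodiesterase inhibitor present; the protocol text gives 20 µM as final concentration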
Target sequence (P43116 whole entry, looked up): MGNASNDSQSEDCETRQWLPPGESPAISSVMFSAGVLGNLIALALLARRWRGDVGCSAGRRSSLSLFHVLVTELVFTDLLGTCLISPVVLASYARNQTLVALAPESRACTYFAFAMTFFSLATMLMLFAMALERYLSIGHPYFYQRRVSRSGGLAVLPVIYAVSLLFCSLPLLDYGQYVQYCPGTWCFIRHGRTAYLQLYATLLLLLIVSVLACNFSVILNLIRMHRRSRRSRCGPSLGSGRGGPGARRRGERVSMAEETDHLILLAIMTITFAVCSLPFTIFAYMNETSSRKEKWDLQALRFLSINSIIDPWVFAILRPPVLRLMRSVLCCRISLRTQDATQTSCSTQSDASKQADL
MC4R ag barr: agonists of human melanocortin 4 receptor (MC4R) beta-arrestin; P32245; U2OS MC4R beta-arrestin complementation, luminescence; percent of melanotan II response, DMSO zero; activation, % at 8.9 µM; 0.98% of 360,000 active; AID 540308;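 active = activation above a per-plate cutoff, the mean activation of sample wells on that plate plus 3 SD, cut at about 8% in these data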
EP2 mod: modulators of human EP2 prostaglandin E2 receptor. 0.83% of 260,000 active. induction, % at 25 µM. EP2-expressing cells, cAMP HTRF FRET, PGE2 co-stimulation. P43116;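 active = compounds whose cAMP rise, as percent of the full-agonist control response, exceeds 60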;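 also: rat C6 glioma line stably carrying human EP2 under a CMV promoter; the protocol text gives 20 µM as final concentration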
Granule exo inh: lytic granule exocytosis inhibition; TALL-104 LAMP-1 surface exposure, flow cytometry; cells stimulated with thapsigargin and PMA; inhibition, % at 10 µM; 0.66% of 360,000 active;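 active = inhibition above about 55%, limit read from the data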
Large screens that a line does not name were inactive; ! = not confirmed by another sample. Rows were chosen to be rich in hits. Some 2.6% of all compounds tested hit in one or more screens of this group.

c1ccc2nc(N3CCCC3)c(N3CCCC3)nc2c1	EP2 mod 68!
C=CCn1c(SCC)nc2sc3c(c2c1=O)CC(C)(C)OC3	EP2 mod 80.2 (no result: MC4R antag cAMP, T cell HTS, MC4R ag barr, Granule exo inh)
Oc1c(Cl)cc(C(c2cc(Cl)c(O)c(Cl)c2)C(c2cc(Cl)c(O)c(Cl)c2)c2cc(Cl)c(O)c(Cl)c2)cc1Cl	EP2 antag 49 (no result: MC4R antag cAMP, T cell HTS, MC4R ag barr, Granule exo inh)
Cc1ccc(C)c(N2CCN(C(=O)CCCOc3cc(=O)n(C)c4ccccc34)CC2)c1	MC4R ag barr 11.7
CCC(CC)NC(=O)c1ccccc1Oc1ccccc1	none
Cc1ccc(S(=O)(=O)N2CCN(C(=O)CNC(=O)c3ccc(Cl)cc3)CC2)cc1	T cell HTS 37.4 (no result: EP2 antag, EP2 mod)
O=C1S/C(=C\c2ccc(N3CCOCC3)o2)C(=O)N1Cc1c(F)cccc1Cl	Granule exo inh 88
COc1ccccc1CNC(=O)CN(c1cccc([N+](=O)[O-])c1)S(C)(=O)=O	none
O=C(OCn1ncc(Br)c(Br)c1=O)c1ccc(F)cc1	MC4R antag cAMP 47.1, Granule exo inh 63.8
Cc1cc(C(=O)N2CCCC(Nc3ccccc3)C2)c2ccc(F)cc2n1 (configuration not stated)	none (no result: EP2 antag, EP2 mod)
CCOc1ccccc1NC(=S)Nc1ncccc1C	EP2 antag 41
CC(C)NC(=O)N(C)C[C@H]1OCc2cnnn2CCCC(=O)N([C@@H](C)CO)C[C@H]1C	none (no result: T cell HTS, EP2 antag, EP2 mod)
CCCNC(=O)c1c(O)c2c([nH]c1=O)CCCC2	none
COC(=O)c1cccc(S(=O)(=O)N(Cc2cccs2)Cc2cc3cc(OC)ccc3[nH]c2=O)c1	EP2 antag 46.1 (no result: MC4R antag cAMP, T cell HTS, MC4R ag barr, Granule exo inh)
CO[C@@H]1/C=C\O[C@]2(C)Oc3c(C)c(O)c4c(O)c(c(CN5CCN(C)CC5)c(O)c4c3C2=O)NC(=O)C(C)=C/C=C\[C@@H](C)[C@@H](O)[C@H](C)[C@@H](O)[C@H](C)[C@H](OC(C)=O)[C@@H]1C	EP2 antag 40.0 (no result: MC4R antag cAMP, T cell HTS, MC4R ag barr, Granule exo inh)
Cc1n[nH]c(C)c1CCC(=O)N1C[C@H](C(=O)O)[C@@H](c2ccc(F)cc2)C1	none (no result: MC4R antag cAMP, T cell HTS, MC4R ag barr, Granule exo inh)
CC(C)(C)OC(=O)[C@H]([C@@H]1N[C@@H](C(=O)O)C(C)(C)S1)N1C(=O)c2ccccc2C1=O	EP2 antag 42 (no result: MC4R antag cAMP, T cell HTS, MC4R ag barr, Granule exo inh)
CN1C(=O)C2(Oc3ccccc3C3CC(c4ccccc4)=NN32)c2ccccc21 (configuration not stated)	none
Cc1oc(-c2ccc(Cl)cc2)cc1C(=O)NC1CCN(Cc2ccccc2)CC1	Granule exo inh 80
Nc1cccc2nsnc12	none
COCCn1c(SC2CCOC2=O)nc2ccccc2c1=O (configuration not stated)	none
O=C1N=C(N2CCOCC2)S/C1=C/c1ccc(-c2ccccc2Cl)o1	none
CCCc1cnc(NCCNCC(O)COc2ccc(Cl)c(Cl)c2)nc1 (configuration not stated)	MC4R ag barr 8.4
CCCCOC(=O)c1ccc(NC(=O)C(=O)NCc2ccncc2)cc1	T cell HTS 0.0
Cc1ccc(S(=O)(=O)N2CCC(C(=O)OCC(=O)N3CCc4ccccc43)CC2)cc1	none
COC(=O)c1cccc(NC(=O)Nc2ccc(Cl)cc2Cl)c1	MC4R ag barr 9.0
O=C(Nc1ccc(Br)cn1)c1ccc2ccccc2c1	none (no result: EP2 antag, EP2 mod)
CC1CCN(C(=O)CSc2nnc3ccccn23)CC1	none (no result: EP2 antag, EP2 mod)
Cc1ccc(C(=O)Oc2oc(-c3ccccc3)nc2C=Nc2ccc(N(C)C)cc2)cc1	EP2 antag 42
COc1ccc2c(c1)cc(C)c1nn(CC(N)=O)c(=O)n12	EP2 mod 84 (no result: MC4R antag cAMP, T cell HTS, MC4R ag barr, Granule exo inh)
CC(NC(=O)Cc1ccc(F)cc1)c1ccccc1 (configuration not stated)	T cell HTS 64
CC1CCCCN1CCCNC(=O)Cn1c(=O)c2cccn2c2ccccc21 (configuration not stated)	none (no result: EP2 antag, EP2 mod)
O=[N+]([O-])c1cc([N+](=O)[O-])c(Oc2c(F)cccc2F)cc1NN1CCCCC1	Granule exo inh 77.8 (no result: EP2 antag, EP2 mod)
COc1ccc(Oc2nc(-c3ccccc3)ncc2C(=O)O)cc1	none
COc1ccc(CNC(=O)CCCn2ccc3cc(S(=O)(=O)N4CCCC4)ccc32)cc1	none (no result: EP2 antag, EP2 mod)
O=[N+]([O-])c1cc(C(F)(F)F)ccc1NC1CCN(Cc2ccccc2)C1 (configuration not stated)	none (no result: EP2 antag, EP2 mod)
O=C(O)c1ccc(-c2nc3scc(-c4ccccc4)c3c(=O)[nH]2)cc1	EP2 antag 40.7
O=C(/C=C/c1ccccc1)NC(=S)Nc1ccc2c3c(cccc13)CC2	none
O=C(C(=O)N1CCN(c2cccc(Cl)c2)CC1)c1c[nH]c2ccccc12	MC4R ag barr 8.5
COc1ccc(N(C(=O)c2cnccn2)C(C(=O)NC2CCCCC2)c2ccc(Cl)cc2)cc1 (configuration not stated)	none (no result: EP2 mod)
O=c1ccc2nc3ccccc3sc-2c1	none (no result: MC4R antag cAMP, T cell HTS, EP2 antag, MC4R ag barr, EP2 mod)
